{
  "source": "ChEMBL document CHEMBL1123985",
  "about": "“Oral absorption of cephalosporin antibiotics. 1. Synthesis, biological properties, and oral bioavailability of 7-(arylacetamido)-3-chloro cephalosporins in animals” (J Med Chem, 1988)",
  "key": {"Streptococcus pneumoniae": {"system": "Streptococcus pneumoniae", "assay": "Minimum inhibitory concentration against Park strain of Streptococcus pneumoniae"}, "Staphylococcus aureus [1]": {"system": "Staphylococcus aureus", "assay": "Minimum inhibitory concentration against V41 strain of Staphylococcus aureus", "type": "functional"}, "[2]": {"assay": "Oral bioavailability in mouse", "type": "ADME, organism-based", "conditions": "in vivo", "in_short": "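Male Cox mice given water and liquid diet overnight; 20 mg/kg in saline (2 mg/mL) sc or orally; urine from collection cages plus bladder contents over 2 h; activity by agar well assay with Bacillus subtilis ATCC 6633. Bioavailability from percent dose excreted in urine after oral vs parenteral dosing.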"}, "Staphylococcus aureus [3]": {"system": "Staphylococcus aureus", "assay": "Minimum inhibitory concentration against S13E strain of Staphylococcus aureus", "type": "functional"}, "Klebsiella aerogenes": {"system": "Klebsiella aerogenes", "assay": "Minimum inhibitory concentration against EB17 strain of Enterobacter aerogenes", "type": "functional"}, "Haemophilus influenzae [4]": {"system": "Haemophilus influenzae", "assay": "Minimum inhibitory concentration against sens CL strain of Haemophilus influenzae", "type": "functional"}, "[5]": {"system": "Staphylococcus epidermidis", "assay": "Minimum inhibitory concentration against 222 strain of Staphylococcus epidermidis", "type": "functional"}, "[6]": {"assay": "Minimum inhibitory concentration against N9 strain of Shigella sonnei", "type": "functional"}, "Streptococcus pyogenes": {"system": "Streptococcus pyogenes", "assay": "Minimum inhibitory concentration against Streptococcus pyogenes C203", "type": "functional"}, "Salmonella": {"system": "Salmonella", "assay": "Minimum inhibitory concentration against X514 strain of Salmonella", "type": "functional"}, "Klebsiella pneumoniae": {"system": "Klebsiella pneumoniae", "assay": "Minimum inhibitory concentration against X68 strain of Klebsiella pneumoniae", "type": "functional"}, "[7]": {"system": "Staphylococcus epidermidis", "assay": "Minimum inhibitory concentration against Epil strain of Staphylococcus epidermidis", "type": "functional"}, "Haemophilus influenzae [8]": {"system": "Haemophilus influenzae", "assay": "Minimum inhibitory concentration against res 76 strain of Haemophilus influenzae", "type": "functional"}, "Staphylococcus aureus [9]": {"system": "Staphylococcus aureus", "assay": "Minimum inhibitory concentration against X1.1 strain of Staphylococcus aureus", "type": "functional"}, "Escherichia coli": {"system": "Escherichia coli", "assay": "Minimum inhibitory concentration against EC14 strain Escherichia coli", "type": "functional"}},
  "data": [
    {"molecule": "CC1=C(C(=O)O)N2C(=O)[C@@H](NC(=O)COc3ccccc3)[C@H]2SC1", "values": [
      {"measurement": "MIC", "setting": "Streptococcus pneumoniae", "result": 2, "unit": "µg/mL"},
      {"measurement": "MIC", "setting": "Staphylococcus aureus [1]", "result": 32, "unit": "µg/mL"},
      {"measurement": "bioavailability", "setting": "[2]", "result": 37, "unit": "%"},
      {"measurement": "MIC", "setting": "Staphylococcus aureus [3]", "result": "> 128", "unit": "µg/mL"},
      {"measurement": "MIC", "setting": "Klebsiella aerogenes", "result": "> 128", "unit": "µg/mL"},
      {"measurement": "MIC", "setting": "Haemophilus influenzae [4]", "result": 16, "unit": "µg/mL"},
      {"measurement": "MIC", "setting": "[5]", "result": 4, "unit": "µg/mL"},
      {"measurement": "MIC", "setting": "[6]", "result": "> 128", "unit": "µg/mL"},
      {"measurement": "MIC", "setting": "Streptococcus pyogenes", "result": 2, "unit": "µg/mL"},
      {"measurement": "MIC", "setting": "Salmonella", "result": "> 128", "unit": "µg/mL"},
      {"measurement": "MIC", "setting": "Klebsiella pneumoniae", "result": "> 128", "unit": "µg/mL"},
      {"measurement": "MIC", "setting": "[7]", "result": 16, "unit": "µg/mL"},
      {"measurement": "MIC", "setting": "Haemophilus influenzae [8]", "result": 8, "unit": "µg/mL"},
      {"measurement": "MIC", "setting": "Staphylococcus aureus [9]", "result": 2, "unit": "µg/mL"},
      {"measurement": "MIC", "setting": "Escherichia coli", "result": "> 128", "unit": "µg/mL"}
    ]}
  ]
}
